This is an account of results in the RNAGym collection of RNA variant scans (doi:10.1126/science.aae0568).

Variants at the floor of the assay were thinned out.

The chains are these.
B1: tRNA (parent)
chain: GUUCCGUUGGCGUAAUGGUAACGCGUCUCCCUCCUAAGGAGAAGACUGCGGGUUCGAGUCCCGUACGGAACG

This data set covers variants of B1. In words: yeast fitness relative to wild type (ratio to wild type); higher = fitter; tRNA-Arg(CCU), competitive growth, 37 C, YPD. The essentials: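 Variants of the tRNA-Arg(CCU) gene were chemically synthesised with a 3% per-site mutation rate across 69 sites and placed at the native genomic locus in Saccharomyces cerevisiae. Six parallel replicates of the pooled strains were competed in YPD at 37°C for 24 hours, and gene amplicons from the start and end populations were read by 100-nucleotide paired-end sequencing. Darwinian fitness relative to wild type was derived from changes in genotype frequencies. Genotypes required ≥ 100 starting reads, and estimates < 0.5 were set to 0.5.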
As for C11U C60G C62U G68C, the yeast fitness worked out at 0.505. In the case of C11U G18A A43U it was 0.533.

Regarding C11U G48A U54C, the yeast fitness came to 0.677. In the case of C11U G48A C49A U54A it was at most 0.5; in that of C11U U28C C29G G39C, at most 0.5.

On to C11U G51A A65U, for which the yeast fitness is at most 0.5. Under C11U C29G C31U C34G A70C stands 0.534.

As for C11U C46A A65U, the yeast fitness turned out to be 0.682. For the variant C11U U19A A21C A42G, the yeast fitness amounted to 0.568.

Regarding C11U C29U G50A C66A, the yeast fitness was at most 0.5. In the case of C11U U26A C34G, the yeast fitness was found to be 0.607. With C11U G39C C55G, the yeast fitness was at most 0.5. In the case of C11U G39C C55A it was at most 0.5; in that of C11U C30U A65U C66G, 0.585. With C11U G38A A43C A65C, the yeast fitness was at most 0.5.

Take C11U U13C C29U A37C G39A C46A: the yeast fitness was at most 0.5.

In the case of C11U C34U G38A G44C C66U, the yeast fitness is at most 0.5. Under C11U C29U U47C G67A A70U stands at most 0.5; under C11U G51A G63C A69U, at most 0.5; under C11U U26A C33U U53C, at most 0.5. On to C11U C46A, for which the yeast fitness came out at 1.03.

For the variant C11U C46U, the yeast fitness was found to be 1. Under C11U C34G U47G stands at most 0.5. Consider C11U G25C C34A, for which the yeast fitness turned out to be 0.557.

As for C11U C55U G68C, the yeast fitness stood at 0.537. In the case of C11U U28C A40C G50C it was at most 0.5; in that of C11U C66U, 0.931; in that of C11U C29U C60G A70G, at most 0.5. In the case of C11U C31A G51C, the yeast fitness stood at 0.532. In the case of C11U G25A A57U it was at most 0.5; in that of C11U C61G A65C, 0.609. In the case of C11U C29G C31U A57U it was at most 0.5; in that of C11U U28C C29G, 0.541. Under C11U C27U U35C stands 0.635; under C11U G58A G63A, 0.74. Regarding C11U U35A G38A G52A G56C, the yeast fitness was at most 0.5. In the case of C11U C31U G41A it was 0.714; in that of C11U U13A G25A, 0.716. Under C11U U13A C30A C33A A57U stands at most 0.5. Under C11U C31U A42G C62U A69C stands at most 0.5. Consider C11U U35A G48C C61U, for which the yeast fitness was at most 0.5. In the case of C11U U47C G51C A70G it was 0.669; in that of C11U G48A G51A, 0.724; in that of C11U G48A G51C, 0.832.

C11U U16A A36G A43G C62A: the yeast fitness is at most 0.5. Under C11U G23A C60G C62A stands at most 0.5. In the case of C11U G50C it was 0.759; in that of C11U C55G G67A, at most 0.5. Under C11U C62U A70C stands 0.698; under C11U C34A A36C G67C, at most 0.5; under C11U C49G C55G C61G, at most 0.5. For C11U U28C, the yeast fitness was found to be 0.918. In the case of C11U C29G A37C A42U A57G C61U G67A it was at most 0.5; in that of C11U G18A G23C C34U, at most 0.5; in that of C11U U19C G23A G25A A43U C55U, at most 0.5. Under C11U U13A C27G C46A C49G stands at most 0.5; under C11U G18C G23C A57C, at most 0.5. C11U U35A G38A C61A: the yeast fitness is at most 0.5. For the variant C11U G18A G23A A36U G48C, the yeast fitness is at most 0.5. Under C11U C31G C33U A37C A65U stands at most 0.5; under C11U G51A G58A A70C, at most 0.5. In the case of C11U G48A it was 0.972; in that of C11U U16A C29A A45U, 0.605; in that of C11U C62G A69U, 0.578.

For the variant C11U G44C C61U, the yeast fitness was 0.528.

On to C11U C30U G38C A65G, for which the yeast fitness turned out to be 0.506. As to C11U C31A A42G, the yeast fitness was found to be 0.525. In the case of C11U C30A U47A C62A it was 0.591; in that of C11U C34A C61U, at most 0.5. For the variant C11U C49U G56C C62U, the yeast fitness is at most 0.5. Under C11U G44C G58A stands 0.712; under C11U U35C G41A G58A, at most 0.5.

Take C11U U16C C31U U54C: the yeast fitness was at most 0.5. In the case of C11U C31G A45C it was at most 0.5; in that of C11U G18C, 0.728; in that of C11U G52C G67C, at most 0.5.

Turning to C11U U16C C27U C31A U35C C55G C66U, the yeast fitness was at most 0.5. For C11U C49G A57C G67U, the yeast fitness was at most 0.5. In the case of C11U U47C it was 1.04; in that of C11U U13C C30A G52A A69U, at most 0.5; in that of C11U G17C, 0.768.

Take C11U G41C G68A A69C: the yeast fitness was at most 0.5.

Turning to C11U C60G G67A, the yeast fitness was 0.549. In the case of C11U G48A A65C it was 0.663. Under C11U G48A A65U stands 0.792; under C11U C55G A70C, 0.541; under C11U G48A G51C G68U, 0.59. Under C11U C62U A69C stands 0.842. On to C11U G52C C66U, for which the yeast fitness was at most 0.5. Turning to C11U G12C A21U U32A, the yeast fitness is 0.694.

Regarding C11U G51A G56A U59C, the yeast fitness is at most 0.5.

C11U C60A: the yeast fitness stood at 0.631.

As for C11U C46U C49U G67C, the yeast fitness was at most 0.5. Under C11U C31U C66U stands 0.742; under C11U G18A A40U, at most 0.5. In the case of C11U C34A C46U it was at most 0.5.

For C11U U35A G38A, the yeast fitness was 0.51. Under C11U U19A A37C A40C stands 0.501. For the variant C11U U35A G38A C55A C61G, the yeast fitness was at most 0.5. Under C11U G44A G63A stands 0.74; under C11U U16A C60G C62G, at most 0.5.

On to C11U C49U, for which the yeast fitness is 0.976. Under C11U C49A stands 0.724.

In the case of C11U U16C, the yeast fitness worked out at 1.02. Under C11U U16G stands 0.823; under C11U U26G U28C G56A, at most 0.5; under C11U G58A, 1.01.

For C11U C31G C49G, the yeast fitness was determined as 0.696. Regarding C11U C31G C34G A43U A69C, the yeast fitness was at most 0.5. Under C11U C29A C31G stands at most 0.5; under C11U U13C, 0.954; under C11U U13A, 0.832. In the case of C11U U26G it was 0.856. For the variant C11U U26A, the yeast fitness is 0.999.

On to C11U U26C, for which the yeast fitness amounted to 0.948. In the case of C11U C30G A40U U54A it was at most 0.5. In the case of C11U U16C U19A C29U it was at most 0.5. In the case of C11U U28C A40C G50C A70C it was at most 0.5; in that of C11U G25A A57C C60U G67C, at most 0.5; in that of C11U G48A C55A G58C, at most 0.5.

On to C11U C31G C55U C61U A65G, for which the yeast fitness was at most 0.5.

Turning to C11U G38C C62G, the yeast fitness came to 0.542. In the case of C11U C34A A70G it was 0.581; in that of C11U U35C, 0.7.

As to C11U C30U C46A, the yeast fitness was 0.821. In the case of C11U G12A A15C C31A G51A it was at most 0.5. In the case of C11U C31G C49G C62U G67C it was at most 0.5; in that of C11U G38A C60G, at most 0.5; in that of C11U C34A A57G, 0.548.

On to C11U U32C A40U, for which the yeast fitness was 0.785. In the case of C11U U26G A43C U53C C66U A70C it was 0.504; in that of C11U U19A U64C, 0.664; in that of C11U G17A A57G, at most 0.5. On to C11U C31G C46A U54C C61G, for which the yeast fitness is at most 0.5. In the case of C11U C29U G38A G48C C62G it was at most 0.5. For the variant C11U G17A C34U C55G, the yeast fitness was at most 0.5. In the case of C11U C34U it was 0.714; in that of C11U C30U A43G, at most 0.5; in that of C11U U19A C30G G68A, at most 0.5. C11U G39C G58A A70U: the yeast fitness was at most 0.5.

On to C11U C33A C34G, for which the yeast fitness came to 0.526. C11U G17A C49U: the yeast fitness was 0.596. Under C11U U13A U32C C49U stands at most 0.5. In the case of C11U G18C G39C it was at most 0.5.

As for C11U U16C C27G C34G G67A, the yeast fitness was at most 0.5. Under C11U U32A A42C stands 0.545; under C11U C46U A70G, 0.786; under C11U U35G U47A G48A A65U, at most 0.5.

Regarding C11U G17C A21U, the yeast fitness was 0.541. C11U G50A G63A: the yeast fitness is 0.606.

Regarding C11U G56C A57U C60U, the yeast fitness is at most 0.5. In the case of C11U G12A A15C C31A G51A C66U it was 0.594; in that of C11U U19G C22G A42G G44C C55U, at most 0.5. Under C11U C61U stands 0.827; under C11U C34A G41C A42G, at most 0.5. In the case of C11U G38A C60U G67C it was at most 0.5.

C11U C31U G58C: the yeast fitness is 0.643. Under C11U C29A U35C stands at most 0.5. Take C11U C33G C46A C61A: the yeast fitness is at most 0.5. Consider C11U G17U A40U A42U C49G G51A C66A G68C, for which the yeast fitness was at most 0.5. With C11U U13C A14G C24A A43C G50C C60G, the yeast fitness is at most 0.5.

On to C11U G12C C46A, for which the yeast fitness is at most 0.5. Under C11U C30G A40U A45U C55G stands 0.604; under C11U C29A A57G, at most 0.5; under C11U G17C A45G, 0.586. In the case of C11U C29U G67A A70U it was 0.578; in that of C11U G58A A65G, 0.777.
